Data as given in publication PMC10159923 (Lab on a chip, 2023).
Each block holds one substance with its values, some of them ahead of it.

Assays:
PAR1/PAR2 = assay: MEIRS cellular response of A431 cells to PAR peptides / control peptide; type: cell-based, human
Outline: (§1)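 A431 cells (ATCC, passage <15) were seeded at ~500,000/mL in DMEM + 10% FBS on fibronectin-coated (10 μg/mL) metasurface wells and incubated overnight. Medium was then swapped to L15 + 1% antibiotic-antimycotic. One baseline spectrum preceded manual addition of peptide in L15. FTIR reflectance was taken at room temperature, every 4 min per well, for 1 h. Spectra were differenced from t = 0, and first-PC signals were extracted from the protein, plasmonic and lipid windows (mean ± standard error, n = 4).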

PAR1 = target: T1, PAR1 (Homo sapiens, UniProt P25116); assay: MEIRS cellular response of A431 cells to PAR1 activating peptide; type: cell-based
T1 sequence (P25116 22-425): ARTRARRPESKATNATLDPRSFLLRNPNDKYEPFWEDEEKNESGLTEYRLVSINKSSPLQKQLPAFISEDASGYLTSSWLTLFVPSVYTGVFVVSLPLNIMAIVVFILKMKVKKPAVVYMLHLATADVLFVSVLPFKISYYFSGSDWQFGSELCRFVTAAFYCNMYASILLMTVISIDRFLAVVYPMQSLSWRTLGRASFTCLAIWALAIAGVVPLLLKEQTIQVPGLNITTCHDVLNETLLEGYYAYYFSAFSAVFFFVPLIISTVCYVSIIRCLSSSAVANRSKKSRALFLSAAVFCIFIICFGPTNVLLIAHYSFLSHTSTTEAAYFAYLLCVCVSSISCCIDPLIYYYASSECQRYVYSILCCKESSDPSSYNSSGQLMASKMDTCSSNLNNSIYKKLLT
Outline: as §1

A431 cells = assay: Phase contrast imaging of cell spreading on coated metasurfaces; type: cell-based, human; conditions: Fig. S2
[1] = tested on: cells (cell type not given); conditions: among others, including collagen and PDL; cited from earlier work

- duration of gradual decrease in cellular signal back to baseline level (PAR1; MEIRS PC1 signal, after peak): about 30 min
- time of cellular signal peak after peptide addition (PAR1; MEIRS PC1 signal, Δt = 4 min, n = 4): 8 to 12 min
- initial change in cellular signal on addition of peptide (PAR1; as soon as the peptides were added): rapid increase in the cellular signal
Substance: SFLLR-NH2
- peak amplitude of cellular signal (SFLLR vs SLIGKV) (PAR1/PAR2; 100 μM): similar
- course of cellular signal after maximal point (PAR1; MEIRS PC1 signal): decreased right after the maximal point was reached

Substance: VKGILS-NH2
- cellular response to control peptide (PAR1/PAR2; MEIRS PC1 signal, n = 4): very little response from the cells

Substance: fibronectin
- cell spreading, phase contrast morphology (A431 cells): cells spread well
- best coating material by electric impedance [1]: often the best coating material
